# SUMO HTRF inh: blocks human SUMOylation mediated by UBC9; inhibition, % at 35 µM; 290,000 tested, 0.36% active; HTRF SUMOylation assay, SAE1/SAE2 + UBC9, in vitro; P63279; in the data active means inhibition above about 50%, passing the limit was not always enough; inconclusive means no clear call, values can overlap the other calls
# Target sequence (P63279 whole entry, looked up): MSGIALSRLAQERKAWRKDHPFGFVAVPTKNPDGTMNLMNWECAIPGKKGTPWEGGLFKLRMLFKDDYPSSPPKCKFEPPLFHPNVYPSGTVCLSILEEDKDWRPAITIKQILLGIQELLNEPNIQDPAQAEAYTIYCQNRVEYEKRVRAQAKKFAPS
# ALR H2O2 inh: blocks human ALR sulfhydryl oxidase activity; P55789; purified ALR, DTT oxidation, H2O2 HRP-luminol luminescence; inhibition, % (no concentration beside the values); 290,000 tested, 3.8% active; AID 485317;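 active means mean replicate inhibition above about 79%, with every replicate also reaching it, limit read from the data; inconclusive means only one of the two criteria met; inactive means mean below limit and not every replicate reaching it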
# Target sequence (P55789 whole entry, looked up): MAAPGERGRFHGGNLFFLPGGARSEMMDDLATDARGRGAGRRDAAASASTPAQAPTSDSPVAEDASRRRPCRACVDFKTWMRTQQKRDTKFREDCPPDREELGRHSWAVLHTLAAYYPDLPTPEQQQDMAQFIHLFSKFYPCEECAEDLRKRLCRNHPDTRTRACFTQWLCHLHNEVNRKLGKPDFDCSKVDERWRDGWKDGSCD
# Rin1-Abl PPI inh: inhibitors of human Rin1-Abl protein interaction | 360,000 tested, 0.4% active | P00519+Q13671 | AID 588664 | inhibition, % at 7.35 µM | TR-FRET Rin1/Abl binding, biochemical; in the data active means inhibition above about 5%, passing the limit was not always enough
# RBBP9 inh: human RBBP9 hydrolase inhibition; recombinant RBBP9, FP-Rh probe fluorescence polarization; inhibition, % at 7.94 µM; 220,000 tested, 0.2% active;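 active means inhibition above the campaign mean of all tested compounds plus 3 SD, cut at about 14% in these data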;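 further: plate controls were DMSO wells with RBBP9 for no effect and wells lacking RBBP9 protein for full effect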
# Target sequence (O75884 whole entry, looked up): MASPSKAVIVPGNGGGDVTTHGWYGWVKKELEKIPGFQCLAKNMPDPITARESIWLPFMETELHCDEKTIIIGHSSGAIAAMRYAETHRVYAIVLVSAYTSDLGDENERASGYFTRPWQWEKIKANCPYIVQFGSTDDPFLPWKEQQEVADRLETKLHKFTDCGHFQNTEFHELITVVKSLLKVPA
#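 Test system: recombinant human RBBP9; Timing: 30 min then 45 min, 25 °C; Detection: fluorescence polarization; Control set: RBBP9 with DMSO as uninhibited control, no-protein wells as full inhibition; Compound dosing: one concentration, 7.94 µM nominal, 0.794% DMSO; Probe or stimulus: FP-Rh activity-based probe, 375 nM before mixing.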
# UBC13 inh: blocks human UBC13 polyubiquitin chain formation. P61088. TR-FRET. inhibition, % at 20 µM. 330,000 tested, 0.47% active; in the data active means inhibition above about 45%, passing the limit was not always enough; inconclusive means no clear call, values can overlap the other calls
# Target sequence (P61088 whole entry, looked up): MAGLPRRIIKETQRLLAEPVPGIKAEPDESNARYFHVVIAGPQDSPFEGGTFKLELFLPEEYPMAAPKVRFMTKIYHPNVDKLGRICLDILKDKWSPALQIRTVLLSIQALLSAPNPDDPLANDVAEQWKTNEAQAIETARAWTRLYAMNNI
# PREPL inhibitor: inhibits the human prolyl oligopeptidase-like enzyme; inhibition, % at 5.96 µM; recombinant PREPL, fluorescence polarization activity-based probe; 320,000 tested, 0.68% active; Q4J6C6;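 further: 0% = enzyme with DMSO and 100% = wells lacking enzyme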
# PREPL inh cf: human PREPL inhibition, confirmation. shares compounds with PREPL inhibitor. recombinant PREPL, fluorescence polarization activity probe. inhibition, % at 5.96 µM. 2,000 tested, 67% active. AID 2803;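 further: 0% = protein with DMSO and 100% = wells lacking protein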
# Casp3 counter: counter-screen for UBC13 inhibitors: human caspase-3 inhibition | shares compounds with UBC13 inh | Recombinant caspase-3, Caspase-Glo 3/7 luminescence, 60 min | inhibition, % at 20 µM | 1,400 tested, 4% active | AID 488856;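 active means mean inhibition across replicates above about 26%, limit read from the data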;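 further: plate controls were DMSO with caspase-3 for no effect and DMSO wells lacking enzyme for full effect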
# UBC13 confirm: confirmation of human UBC13 polyubiquitin inhibitors | shares compounds with UBC13 inh | UBC13 polyubiquitination, TR-FRET, biochemical | inhibition, % at 10 µM | 1,400 tested, 68% active | AID 488859; in the data active means inhibition above about 45%; inconclusive means no clear call, values can overlap the other calls
# Rin1-Abl confirm: Rin1-Abl interaction inhibition confirmation | AID 602124 | TR-FRET Rin1-Abl binding, purified proteins | inhibition, % at 7.35 µM | 1,300 tested, 49% active | shares compounds with Rin1-Abl PPI inh; in the data active means inhibition above about 6.5%
# GFP quench: quenches GFP fluorescence, counter-screen for Rin1-Abl inhibitors | shares compounds with Rin1-Abl PPI inh | inhibitors/quenchers counterscreen | inhibition, % at 6.75 µM | 1,300 tested, 8.5% active; in the data active means inhibition above about 6.5%;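 further: ABL1-eGFP fusion protein alone without its partner RIN1-SBP; 0% = protein with vehicle and 100% = wells lacking protein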
# GFP quench dose: counter-screen for Rin1-Abl inhibitors: GFP quenchers, dose response | AID 602182 | GFP fluorescence interference/quenching counterscreen | 230 tested, under 10 active | shares compounds with Rin1-Abl PPI inh | IC50, µM; call rule not given here;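 further: ABL1-eGFP fusion protein alone without its RIN1 binding partner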
# * = called active by the depositor; ? = inconclusive; · = no result shown; ! = not active in a repeat. This is a sample that favours compounds with a hit; in the whole collection about 4.3% have one here. Unless noted, no stated cut-off is given here; in the data, active means inhibition above about 43%; inactive means the rest.
SMILES,SUMO HTRF inh,ALR H2O2 inh,Rin1-Abl PPI inh,RBBP9 inh,UBC13 inh,PREPL inhibitor,Casp3 counter,UBC13 confirm,others
Cc1ccc2c(c1)C1CN(C)CCC1N2C(=O)c1cccs1 (centres undefined),11.0,0.2,2.0,4.5,-7.1,8.5,·,·,
O=S(=O)(c1cccc(C(F)(F)F)c1)N1Cc2ccccc2-n2nncc2C1,·,·,-1.5,·,·,·,·,·,
COC(=O)[C@@H]1C[C@H]1[C@@H](NP(=O)(c1ccccc1)c1ccccc1)c1ccccc1,-6.3,7.9,2.5,-7.5,2.8,11.3,·,·,
COc1ccc(CCN)cc1OC,2.4,·,-0.2,·,1.7,2.3,·,·,
Cc1ccc2c(c1)C1CN(C)CCC1N2C(=O)/C(C#N)=C/c1ccc2c(c1)OCO2 (centres undefined),10.5,4.8,1.2,3.1,45.8*,1.2,1.1,56.5*,
CCCCCCCCCCCCCCCC[N+](C)(C)C,·,-42.0,-1.2,·,89.9*,26.0,7.5,84.4*,
CN1CCN(c2ccc(N)c(N3CCN(C)CC3)c2)CC1,-10.5,·,-1.5,8.5,49.3*,4.0,1.2,78.0*,
CN1CCc2cc3c(c4c2C1Cc1ccccc1-4)OCO3 (centres undefined),37.3,21.5,-22.5,·,-117.6,46.1*,·,·,PREPL inh cf=40.0
CCc1nn(CC(=O)N2CCC3(CC2)OCCO3)c(=O)c2cc3ccccc3n12,14.5,30.5,-4.0,·,-5.9,2.1,·,·,
O=c1c2cc(Br)ccc2[nH]c(=S)n1-c1ccccc1,16.7,-4.5,-6.5,-4.9,46.5*,2.6,-3.5,?,
O=c1c2ccccc2[nH]c(=S)n1-c1cccnc1,8.3,-8.9,·,-0.2,22.6,-4.4,·,·,
Cn1c(O)c(N=Nc2cccc(S(=O)(=O)N3CCOCC3)c2)c(=O)n(C)c1=O,4.9,10.2,-0.5,-13.5,-6.1,-3.3,·,·,
COC(=O)C1=C(c2ccc(Cl)c(C(F)(F)F)c2)C[C@@H]2CC[C@H]1N2C(=O)NCCOc1ccc(OC)cc1,·,-7.5,4.0,·,-5.2,7.1,·,·,
CC(=O)N1N=C(c2c(O)n(C)c(=O)n(C)c2=O)CC1c1ccccc1 (centres undefined),4.9,9.1,-0.1,-3.7,51.4*,0.1,2.4,21.5,
CCC(C)C1NC(=O)C(C(C)=O)=C1O (centres undefined),-32.3,-3.9,-2.9,·,-11.0,1.1,·,·,
COc1ccc2[nH]c3c(c2c1)CCNC3C (centres undefined),1.7,19.2,0.4,·,7.6,12.9,·,·,
COc1ccc(C(SCC(NC(=O)OCc2ccccc2)C(=O)O)c2ccc(OC)cc2)cc1 (centres undefined),·,·,3.5,·,·,·,·,·,
Ic1ccccc1CN[C@@H]1C2CCN(CC2)[C@@H]1C(c1ccccc1)c1ccccc1,·,·,5.6,·,49.3*,42.5,-2.9,28.3,
COc1ccc2c(c1)c(CCN)c(C)n2Cc1ccccc1,14.3,12.4,1.3,-9.0,14.6,44.5*,·,·,PREPL inh cf=42.0
COc1ccc(O)c2c(=O)c3c(OC)cc4c(c3oc12)C1C=COC1O4 (centres undefined),11.0,-4.0,-4.0,-11.5,·,13.3,-4.0,·,
COC(=O)[C@H]1C[C@@H]1[C@H](NP(=O)(c1ccccc1)c1ccccc1)c1ccccc1,17.0,-6.4,1.6,-7.2,-4.7,46.6*,·,·,PREPL inh cf=46.5*
Cc1cccc(N2CCc3c2nc2ccccc2c3N)c1,6.6,3.1,-3.5,-8.9,61.5*!,29.4,0.4,46.9*,
NCCCCCC(=O)OC1N=C(c2ccccc2Cl)c2cc(Br)ccc2NC1=O (centres undefined),9.4,-3.3,4.4,0.1,22.4,59.3*,·,·,PREPL inh cf=45.5*
O=c1c2ccccc2[nH]c(=S)n1-c1ccc(Br)cc1,9.9,3.4,2.0,-4.8,16.7,-0.1,·,·,
COC(=O)C1=C(c2ccc(S(C)(=O)=O)cc2)C[C@@H]2CC[C@H]1N2C(=O)NCCCOC(C)C,·,·,-0.6,·,-8.8,4.6,·,·,
SMILES,SUMO HTRF inh,ALR H2O2 inh,Rin1-Abl PPI inh,RBBP9 inh,UBC13 inh,PREPL inhibitor,Casp3 counter,UBC13 confirm,others
Cn1ncnc2c(=O)n(C)c(=O)nc1-2,101.6*,33.2,29.2*,·,-59.9,44.4*,·,·,PREPL inh cf=53.7*;Rin1-Abl confirm=47.9*;GFP quench=1.1;GFP quench dose=>67.5
NCCc1ccc(OCc2ccccc2)c(OCc2ccccc2)c1,·,·,-1.6,·,60.1*,8.8,0.3,59.4*,
COc1ccc2c3c1OC1C(=O)CC[C@@]4(O)[C@@H](C2)N(C)CC[C@]314 (some centres undefined),·,·,2.8,·,-5.8,8.2,·,·,
COc1ccc2c3c([nH]c2c1)C(C)NCC3 (centres undefined),32.6,-2.5,-1.6,6.3,6.0,66.8*,·,·,PREPL inh cf=4.0
C[n+]1c(-c2ccccc2)c2cc(N)ccc2c2ccc(N)cc21,100.8*,99.2*,-7.4,·,-186.2,141.9*,·,·,PREPL inh cf=123.5*
CC1(C)C2([N+](=O)[O-])CN3CN(C2)CC1([N+](=O)[O-])C3,6.2,-0.2,1.7,-9.3,-3.6,-5.0,·,·,
Cc1ccc2[nH]c(=S)n(-c3cccnc3)c(=O)c2c1,-2.4,-3.4,-0.6,-2.0,49.7*,11.8,-2.2,?,
Cc1ccc2c(c1)C1C[N+](C)(CC(=O)c3ccc(Cl)cc3Cl)CCC1N2C(=O)c1ccc(F)cc1 (centres undefined),·,·,2.1,·,46.6*,20.4,4.8,48.7*,
Clc1ccc(CCC(Cn2ccnc2)Sc2c(Cl)cccc2Cl)cc1 (centres undefined),·,0.6,-3.0,·,48.4*,1.7,-4.7,34.3,
CC(=O)N1N=C(c2cccnc2)CC1c1ccccc1O (centres undefined),17.4,4.1,-0.4,-4.8,2.5,9.4,·,·,
Clc1ccc(C(Cn2ccnc2)OCc2csc3c(Cl)cccc23)c(Cl)c1 (centres undefined),·,-2.0,-4.5,·,44.1,30.0,·,·,
CC12CCC(=O)C=C1CC(O)C1C2CCC2(C)C1CCC2(C)O (centres undefined),·,·,0.8,·,·,·,·,·,
ClCCN1CCN(c2ccnc3cc(Cl)ccc23)CC1,-3.7,-8.5,0.5,·,62.0*,19.8,-2.0,89.6*,

# Bioassay records (PubChem)
